Measured values gathered from unrelated publications.
Lines come from different studies, so protocols differ.
Target: Serine/threonine-protein kinase pim-1 (PIM1, Homo sapiens, UniProt P11309)

Structure (SMILES)	effect on	mode	method	tested at	quantity	result
CNc1cccc2cc(C(=O)Nc3ccc(C(=O)O)cc3)c(=O)[nH]c12	enzyme activity	inhibitor		10 µM	inhibition	2.6%
Cn1c(=O)n(-c2ccc(C(C)(C)C#N)cc2)c2c3cc(-c4cnc5ccccc5c4)ccc3ncc21	enzyme activity	inhibitor		10 µM	remaining activity	92%
N#Cc1ccc(Nc2ccc3[nH]c(=O)[nH]c3c2)c(Cl)c1	cell-free assay		competition with immobilised ligand	1 µM	remaining binding	90%
CCN(CC)CCNC(=O)c1c(C)[nH]c(/C=C2\C(=O)Nc3ccc(F)cc32)c1C	cell-free assay			0.5 µM	remaining signal	94.4%
CS(=O)(=O)Nc1cccc(-c2csc(NC(=O)CSc3nc4nccnc4c(=O)n3CCc3ccccc3)n2)c1	enzyme activity	inhibitor		10 µM	inhibition	0%
O=C(N[C@H]1CCCCC/C=C\C2C[C@@]2(C(=O)O)NC(=O)[C@@H]2C[C@@H](Oc3ccncc3)CN2C1=O)OC1CCCC1 (stereo partly drawn)	binding		competition with immobilised ligand	1 µM	remaining binding	100%
CNC(=O)c1cc(Oc2ccc(NC(=O)Nc3ccc(Cl)c(C(F)(F)F)c3)cc2)ccn1	enzyme activity	inhibitor		10 µM	inhibition	5%
CN(C)C1CCN(CC#Cc2nn(C3CCCC3)c3nc(NCc4ccccc4)ncc23)C1 (stereo not drawn)	enzyme activity	inhibitor	FRET	1 µM	inhibition	2%
O=C(Nc1ccc(Oc2ccc(F)cc2)cc1)N1CCc2ncccc2[C@H]1c1ccc(F)cc1	cell-free assay		competition with immobilised ligand	1 µM	remaining binding	99%
Cc1ccc(C(=O)Nc2ccc(CN3CCN(C)CC3)c(C(F)(F)F)c2)cc1C#Cc1cnc2cccnn12	enzyme activity	inhibitor		23.5 nM	remaining activity	100%
CCN1/C(=C/C(C)=O)Sc2ccc(OC)cc21	cell-free assay			0.5 µM	remaining signal	17.9%
CC(C)(C)c1nc(-c2cccc(NS(=O)(=O)c3c(F)cccc3F)c2F)c(-c2ccnc(N)n2)s1	enzyme activity	inhibitor	radiometric	1 µM	remaining activity	109%
C[C@H](NC(=O)c1cnc2n1[C@](C)(Cc1ccc(C#N)cc1)C(=O)N2c1cc(Cl)c(F)c(Cl)c1)C(=O)NC1(c2ccccn2)CC1	cell-free assay		competition with immobilised ligand	1 µM	remaining binding	100%
Cn1c2c(c3ccc(Cl)c(Cl)c31)C(C#N)C1(CCNCC1)NC2=O (racemic)	thermal stability		DSF	10 µM	ΔTm	> 8 °C
CC(C)(C)C(=O)c1sc(NC2CCCCC2)nc1N	enzyme activity	inhibitor		10 µM	remaining activity	90%
O=C(N1CCS(=O)(=O)CC1)N1C[C@H](c2ccc(OC(F)(F)F)cc2)C[C@H](c2nc(C3CC3)no2)C1	cell-free assay		competition with immobilised ligand	1 µM	remaining binding	100%
O=C(Nc1cnn(-c2csc(C(=O)NC3COC3)c2)c1)Nc1ccccc1Cl	enzyme activity	inhibitor		5 µM	remaining activity	64.6%

Structure (SMILES)	effect on	mode	method	tested at	quantity	result
COc1cc2ncnc(Nc3ccc(Oc4ccccc4)cc3C)c2cc1OC	enzyme activity	inhibitor		1 µM	inhibition	-4%
O=C(Nc1cccnn1)N1CC(C/C=C/c2cncc(Oc3ccc(C(F)(F)F)cn3)n2)C1	cell-free assay		competition with immobilised ligand	1 µM	remaining binding	91%
O=S(=O)(Nc1cc(Sc2ncn[nH]2)c(O)c2ccccc12)c1ccc(-c2ccccc2)cc1	enzyme activity	inhibitor		1 µM	remaining activity	≥ 75%
Nc1ncnc2occ(-c3ccc(NC(=O)Nc4cc(C(F)(F)F)ccc4F)cc3)c12	cell-free assay	inhibitor		20 µM	remaining signal	55%
Nc1ncnc2c1ncn2[C@@H]1O[C@H](COP(=O)(O)OP(=O)(O)OP(=O)(O)O)[C@@H](O)[C@H]1O	enzyme activity	substrate	radiometric		Km	48 µM
CS(=O)(=O)N1CCCC(NC(=O)[C@H](CCC2CCCCC2)NC(=O)c2ccc(CNc3ncnc4c3nnn4-c3ccccc3)cc2)C1 (stereo partly drawn)	cell-free assay		competition with immobilised ligand	0.1 µM	remaining binding	95%
FC(F)(F)Oc1cccc(-c2cnc3ccc(-c4ccncc4)nn23)c1	enzyme activity	inhibitor	radiometric	5 µM	activity vs control	47%
Cc1sc(C(=O)NC2COC2)cc1-n1cc(NC(=O)Nc2c(F)cccc2Cl)cn1	enzyme activity	inhibitor		10 µM	remaining activity	95.1%
Cc1ccc(Nc2nccc(N(C)c3ccc4c(C)n(C)nc4c3)n2)cc1S(N)(=O)=O	enzyme activity	inhibitor		0.3 µM	inhibition	-1%
N#CCCc1ccc2c(c1)-c1[nH]c3ccc([N+](=O)[O-])cc3c1CC(=O)N2	cell-free assay			0.5 µM	remaining signal	93.6%
Cc1ccc(NC(=O)c2ccc(C)c(C(F)(F)F)c2)cc1C#Cc1nn(C2CCC(O)CC2)c2ncnc(N)c12 (stereo not drawn)	cell-free assay			10 µM	remaining signal	99%
Oc1cccc(-c2nc(N3CCOCC3)c3oc4ncccc4c3n2)c1	enzyme activity	inhibitor		10 µM	remaining activity	72%
COc1cc2ncnc(Nc3ccc(F)c(Cl)c3)c2cc1OCCCN1CCOCC1	cell-free assay			0.5 µM	remaining signal	86.4%
O=C1CCc2cc(Nc3cc(OC4CCOCC4)c([N+](=O)[O-])cc3Cl)ccc2N1	cell-free assay		competition with immobilised ligand	1 µM	remaining binding	96%
CN1CC(Oc2cnc(C#N)cc2-c2ccn3nc(NC(=O)C4CC4)cc3c2)C1	enzyme activity	inhibitor		1 µM	inhibition	-7%
COc1cc(Nc2cnc(C#N)c(O[C@H](C)CN(C)C)n2)ncc1-c1cnn(C)c1	enzyme activity	inhibitor	radiometric	10 µM	remaining activity	22%
